NPY-Y1 PAM-ag – potentiators or agonists of human neuropeptide Y receptor Y1; hit rate 0.37% among 220,000; activation, % at 3.6 µM; AID 1304; NPY-Y1 expressing cells, potentiator/agonist activation; in the data active = activation above about 33%, passing the limit was not always enough;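 also: cells stimulated with NPY at EC10 then isoproterenol at EC100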
EP2 mod – modulators of human EP2 prostaglandin E2 receptor | P43116 | EP2-expressing cells, cAMP HTRF FRET, PGE2 co-stimulation | induction, % at 25 µM | hit rate 0.83% among 260,000 | AID 940;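 active = compounds whose cAMP rise, as percent of the full-agonist control response, exceeds 60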;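 also: rat C6 glioma line stably carrying human EP2 under a CMV promoter; the protocol text gives 20 µM as final concentration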
Target sequence (P43116 whole entry, looked up): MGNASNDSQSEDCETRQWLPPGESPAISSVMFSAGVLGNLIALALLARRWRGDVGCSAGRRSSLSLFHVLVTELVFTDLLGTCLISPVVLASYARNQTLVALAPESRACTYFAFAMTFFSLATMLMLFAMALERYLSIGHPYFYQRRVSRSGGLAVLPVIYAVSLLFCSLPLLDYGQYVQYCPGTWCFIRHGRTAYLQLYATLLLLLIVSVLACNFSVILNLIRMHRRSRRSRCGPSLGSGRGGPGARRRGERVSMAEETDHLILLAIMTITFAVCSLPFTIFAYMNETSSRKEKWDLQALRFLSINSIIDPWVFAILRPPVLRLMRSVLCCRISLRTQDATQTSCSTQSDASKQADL
EP2 antag – EP2 receptor (human) inhibition; AID 1422; hit rate 0.52% among 260,000; inhibition, % at 25 µM; P43116; C6 glioma cells expressing human EP2, cAMP TR-FRET; cells stimulated with saturating PGE2;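 active = percent inhibition above 40 after rounding to a whole number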;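 also: rat C6 glioma host cells with rolipram phosphodiesterase inhibitor present; the protocol text gives 20 µM as final concentration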
NPY Y2 blocker – blocks the human neuropeptide Y Y2 receptor; NPY-Y2 expressing cells, antagonist mode; AID 793; inhibition, % at 2.7 µM; P49146; hit rate 0.99% among 140,000
NPY Y1 blocker – NPY-Y1 (human) receptor antagonism | AID 1040 | hit rate 1% among 200,000 | P25929 | HEK293-CNG Y1 cells, membrane potential fluorescence; NPY at EC95, then isoproterenol | inhibition, % at 3.6 µM;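 active = inhibition above the campaign mean inhibition of all tested compounds plus 3 SD, cut at about 20% in these data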
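Material: Y1- and CNG-channel-expressing HEK293 cells / Probe or stimulus: NPY 25 nM then isoproterenol 1 µM plus Ro 20-1724 25 µM / Doses: 3.6 µM single dose, DMSO 0.4% / Schedule: compound incubation 1 h at room temperature, readout 45 min post-stimulation / Signal: membrane potential fluorescence / Benchmarks: isoproterenol-only wells as full block versus NPY-plus-isoproterenol wells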
NPY2 pot ag – potentiators or agonists of human neuropeptide Y receptor Y2; P49146; cells expressing NPY-Y2, potentiator/agonist read-out; activation, % at 3.6 µM; hit rate 0.45% among 220,000; in the data active = activation above about 27%;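 also: cells stimulated with NPY near EC25 plus isoproterenol at EC100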
NPY-Y1 ant conf – confirmation of human neuropeptide Y receptor Y1 antagonists; shares compounds with NPY Y1 blocker; HEK293-CNG NPY-Y1, membrane potential fluorescence, cAMP; NPY challenge against isoproterenol-raised cAMP; inhibition, % at 3.6 µM; hit rate 21% among 1,200; in the data active = inhibition above about 20%
NPY2 antag ctr – human NPY-Y2 antagonism in NPY-Y1 counter-screen; shares compounds with NPY Y1 blocker; HEK293 NPY-Y2 CNG membrane potential fluorescence; cells given NPY, then isoproterenol; inhibition, % at 3.6 µM; hit rate 28% among 1,200; AID 1255
A number is an active result; - = inactive; . = no result shown. Sampled rows, rich in hits. Any-hit rate of the full collection: about 2.8%. Rule as the data show it, unless noted: active = inhibition above about 17%; inactive = the rest.

SMILES	NPY-Y1 PAM-ag	EP2 mod	EP2 antag	NPY Y2 blocker	NPY Y1 blocker	NPY2 pot ag	NPY-Y1 ant conf	NPY2 antag ctr
Cc1ccc2[nH]c(=O)c(CN(Cc3ccccc3)Cc3nnnn3C3CCCCC3)cc2c1	.	-	-	.	.	.	.	.
COc1ccc(CSc2nc3ccccc3c(=O)n2CCCN2CCOCC2)cc1F	-	-	-	.	28	-	-	-
COc1ccc([C@@H]2C[C@H](C(=O)NC3CCCCC3)N(C)S(=O)(=O)N2)cc1OC	.	-	.	.	.	.	.	.
O=c1c(-c2ccccc2)c(O)c2c(n1-c1ccccc1)CCCC2	-	-	-	-	-	-	.	.
Cc1ccc2c(-c3csc(NC(=O)C4(C)CCCO4)n3)c[nH]c2c1 (centres undefined)	.	-	-	.	.	.	.	.
COc1ccccc1CNC(=O)CS(=O)(=O)c1nc2c(c(C(F)(F)F)n1)CCc1ccccc1-2	.	-	-	.	.	.	.	.
CCCn1c(Cc2ccccc2)n[nH]c1=S	-	-	-	-	-	-	.	.
Cc1ccnc(N2CCN(C(=O)CSc3nc4ccccc4nc3N3CCC(C)CC3)CC2)c1	-	-	-	.	24	-	-	-
O=C(Nc1ccc(F)cc1)c1sc2cc(C(F)(F)F)cnc2c1-c1cccs1	-	-	-	-	23	-	-	-
COc1ccc(S(=O)(=O)N(Cc2cc3cc(OC)ccc3[nH]c2=O)CC2CCCO2)cc1 (centres undefined)	.	-	-	.	.	.	.	.
COc1ccc(CN(C(=S)Nc2ccccc2)C2CC(=O)N(c3ccc(F)cc3)C2=O)cc1 (centres undefined)	-	-	-	-	-	-	.	.
COc1ccc(N(CC(=O)NCc2ccco2)S(=O)(=O)c2ccc(C)cc2)c(OC)c1	.	-	-	.	.	.	.	.
Cc1cc(C)c2[nH]c(=O)c(C(c3nnnn3C(C)(C)C)N3CCCCCC3)cc2c1 (centres undefined)	.	-	-	.	.	.	.	.
CCCOc1ccc(S(=O)(=O)NCc2ccc(OC)cc2)cc1	-	-	-	-	28	-	-	-
CCOc1ccc(S(=O)(=O)NCCC(=O)OCN2C(=O)c3ccccc3C2=O)cc1	-	-	-	-	-	-	.	.
O=C(O)c1nn(-c2ccccc2)nc1-c1nn(-c2ccccc2)nc1C(=O)O	-	-	-	-	31	-	-	-
C=CC(=O)N=c1sc2ccccc2n1-c1ccccc1	-	-	-	.	-	-	.	.
CN(C)Cc1ccc(F)cc1Sc1ccc(Cl)cc1Cl	-	62	-	-	22	-	-	-
CCOc1ccccc1OCc1nn2c(COc3ccccc3)nnc2s1	-	-	-	-	-	-	.	.
CN(c1ccc(OCc2nnc(-c3ccccc3)o2)cc1)S(=O)(=O)c1ccccc1	-	-	-	-	28	-	-	-
COCCNc1nc(SCc2ccccc2)nc2sc3c(c12)CCC3	-	-	-	-	26	-	21	22
COc1ccc(NC(=O)CCSc2ccc(C)cc2)cc1S(=O)(=O)Nc1ccccc1Cl	-	-	-	-	25	-	-	-
N=c1c2c(-c3ccccc3)c(-c3ccccc3)n(Cc3ccco3)c2ncn1CCCN1CCOCC1	-	-	-	.	56	-	44	39
Cc1cc(C)c2[nH]c(=O)c(CN(CC3CCCO3)C(=O)Nc3ccccc3Cl)cc2c1 (centres undefined)	.	-	-	.	.	.	.	.
O=C(c1ccco1)N1CCN(S(=O)(=O)c2ccc(S(=O)(=O)NC3CCCC3)cc2)CC1	-	-	-	-	20	-	-	-
O=C(Cc1ccccc1)Nc1scc(-c2ccccc2)c1C(=O)N1CCOCC1	-	-	-	-	-	-	.	.
COC(=O)c1c(NC(=O)CSc2nnnn2-c2ccccc2)sc2c1CCC(C)C2 (centres undefined)	-	-	-	-	20	-	-	-
c1ccc(OCc2nn3c(C4CCCCC4)nnc3s2)cc1	-	-	-	-	27	-	-	-
Cc1ccc(CN(Cc2cc3cccc(C)c3[nH]c2=O)C(=S)NCCCN(C)C)cc1	-	-	-	.	-	-	.	.

Compound activity from PubChem.
